Usually Cmax stands for the peak of the concentration-time curve. A word on the clearance: it is the rate of elimination divided by the concentration.

The source made the active and inactive calls. The calls are words filed in the database; no cut-off is given here.

Data set [1] concerns the target T1, C3a anaphylatoxin chemotactic receptor (Homo sapiens, UniProt Q16581).
T1 sequence (Q16581 whole entry): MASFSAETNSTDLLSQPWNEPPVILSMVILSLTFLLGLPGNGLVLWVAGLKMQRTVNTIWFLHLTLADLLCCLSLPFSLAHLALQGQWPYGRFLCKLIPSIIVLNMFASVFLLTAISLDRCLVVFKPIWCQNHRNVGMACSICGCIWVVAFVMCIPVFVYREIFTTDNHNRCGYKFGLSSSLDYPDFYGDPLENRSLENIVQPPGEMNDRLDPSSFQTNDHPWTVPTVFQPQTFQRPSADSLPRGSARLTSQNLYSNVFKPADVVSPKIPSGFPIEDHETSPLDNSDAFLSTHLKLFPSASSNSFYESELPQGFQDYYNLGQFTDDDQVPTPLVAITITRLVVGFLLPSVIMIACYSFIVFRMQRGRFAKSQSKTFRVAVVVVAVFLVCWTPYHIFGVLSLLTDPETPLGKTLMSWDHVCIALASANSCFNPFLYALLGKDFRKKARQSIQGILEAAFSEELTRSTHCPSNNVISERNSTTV
In words: Agonist activity at C3a receptor in human MDM cells assessed as induction of intracellular calcium release measured at 1 sec interval for => 200 secs by Fluo-3 AM dye-based FLIPR assay. It counts as cell-based. The method, boiled down:
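HMDMs were differentiated from CD14⁺ monocytes with M-CSF (100 ng/mL) for 7 days and seeded overnight at 5 × 10⁴ cells/well. Cells were loaded with 4 μM Fluo-3 AM for 1 h at 37 °C, then placed in HBSS with 2.5 mM probenecid and 20 mM HEPES, pH 7.4. Agonist was added on FLIPR and read at ex 495/em 520 nm. EC50 is relative to the maximum from 1 μM C3a; n ≥ 3.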
(In general: Calcium assays in cells follow changes in intracellular calcium, usually with a dye or a luminescent sensor.)

Data set [2] addresses T2, C5a anaphylatoxin chemotactic receptor 1 (Homo sapiens) (UniProt P21730).
T2 sequence (whole entry): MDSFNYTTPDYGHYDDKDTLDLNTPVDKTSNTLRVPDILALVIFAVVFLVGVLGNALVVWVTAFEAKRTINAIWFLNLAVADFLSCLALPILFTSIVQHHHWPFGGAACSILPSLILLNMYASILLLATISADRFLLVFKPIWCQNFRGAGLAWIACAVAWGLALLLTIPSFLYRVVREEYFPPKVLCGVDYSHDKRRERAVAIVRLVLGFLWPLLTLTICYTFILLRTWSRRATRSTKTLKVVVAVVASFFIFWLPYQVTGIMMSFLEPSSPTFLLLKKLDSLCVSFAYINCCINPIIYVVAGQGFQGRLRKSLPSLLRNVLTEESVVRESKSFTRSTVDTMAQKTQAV
The data set can be described thus: Antagonist activity at C5a receptor in human MDM cells assessed as inhibition of C5a-induced intracellular calcium release preincubated for 30 mins followed by C5a addition and measured at 1 sec interval for => 200 secs by Fluo-3 AM dye-based FLIPR assay. It counts as functional, cell-based. The method, boiled down:
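HMDMs from CD14+ monocytes after 7 days in M-CSF; 5 × 10⁴ cells/well seeded overnight. Cells loaded 1 h at 37 °C with 4 μM Fluo-3 AM, then washed into HBSS with 2.5 mM probenecid and 20 mM HEPES, pH 7.4. Antagonist preincubated 30 min at 37 °C before C5a. Fluorescence (ex 495/em 520 nm) read every 1 s for ≥200 s.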

Data set [3] can be described thus: Stability of the compound in rat liver microsomes at 1 uM preincubated for 5 mins followed by NADPH addition and measured after 1 hr by LC-MS/MS analysis. The format is ADME, Microsome. A digest of the protocol: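 Compound at 1 μM in 100 mM phosphate buffer, pH 7.4 (0.1% DMSO), was incubated with rat liver microsomes […] at 37 °C before further NADPH was added. Aliquots taken at 0, 5, 15, 30 and 60 min were quenched in MeCN/H₂O (9:1), centrifuged and analysed by LC-MS/MS. Microsomal activity was confirmed in parallel with SLIGRL-NH₂; n = 3.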
In general terms: Liver microsomes are a subcellular fraction often used to study metabolism.

The nature of data set [4]: Cmax in Wistar rat at 10 mg/kg, po by LC-MS/MS analysis. It counts as ADME, organism-based. Further details: dose 10 mg/kg, route oral. As to conditions: in vivo. The method, boiled down:
(§1)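 Male Wistar rats with jugular vein catheter, fasted overnight; dosed p.o. by gavage in olive oil or i.v. via catheter in 50% DMSO. Blood drawn from conscious unrestrained rats 5 min before dosing, then 5, 15, 30 min and 1–8 h after. Volume replaced with heparinized saline. Rats fed after 4 h sample. n = 3 per route.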

The nature of data set [5]: Clearance in Wistar rat at 1 mg/kg, iv by LC-MS/MS analysis. It counts as ADME, organism-based. Conditions: in vivo. The method, boiled down: as §1
The subject of data set [6] is Rattus norvegicus. The data set can be described thus: Antiinflammatory activity in Wistar rat model of BR103-induced paw edema assessed as reduction in hind paw swelling at 10 mg/kg, po administered via gavage pretreated for 2 hrs followed by BR103 challenge and measured after 30 mins by digital caliper method relative to control. It counts as functional. Further details: scale not given: the % may be the effect or the level left. A digest of the protocol: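 Male Wistar rats were given antagonist at 10 mg/kg by oral gavage in olive oil 2 h before intraplantar BR103 (350 μg in 100 μL of 5% DMSO). Sham paws received vehicle; sham and control rats received olive oil only. Paw thickness and width were measured with digital calipers at 0, 0.5, 1 and 2 h after agonist; n = 3 per group.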

For data set [7], the system named is Rattus norvegicus. In words: Antiinflammatory activity in Wistar rat model of BR103-induced paw edema assessed as reduction in hind paw swelling at 30 mg/kg, po administered via gavage pretreated for 6 to 8 hrs followed by BR103 challenge and measured after 30 mins by digital caliper method relative to control. It counts as functional. Set-up: scale not given: the % may be the effect or the level left. The method, boiled down: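 For duration of action, antagonist was given at 30 mg/kg by oral gavage in olive oil at 1, 2, 4, 6, 8 or 12 h before intraplantar BR103 (350 μg/paw) in male Wistar rats. Controls received olive oil 2 h before challenge. Paw thickness and width were measured with calipers at 0 and 0.5 h; n = 3 per group.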

The test system of data set [8] is Rattus norvegicus. The data set can be described thus: Antiinflammatory activity in Wistar rat model of BR103-induced paw edema assessed as reduction in Il10 gene expression at 10 mg/kg, po administered via gavage pretreated for 2 hrs followed by BR103 challenge and measured after 30 mins by SYBR green dye based RT-PCR analysis. It counts as functional, organism-based. The method, boiled down:
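Rats given 10 mg/kg p.o. in olive oil 2 h before i.pl. BR103 (350 μg/paw). Paws collected 0.5 h after agonist and homogenized in TRIsure for RNA. qPCR run in duplicate, normalized to Hprt, with fold change relative to sham. n = 3–5 male Wistar rats per group.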

In data set [9] the test system is Rattus norvegicus. The data set can be described thus: Antiinflammatory activity in Wistar rat model of BR103-induced paw edema assessed as increase in number of intact mast cells at 10 mg/kg, po administered via gavage pretreated for 2 hrs followed by BR103 challenge and measured after 30 mins by alcian blue/safranin O staining-based histopathological analysis. The format is functional, organism-based. The method, boiled down: (§2)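 Male Wistar rats 7–8 weeks old, given 10 mg/kg p.o. in olive oil 2 h before i.pl. BR103 (350 μg/paw). Sham/control received olive oil. Left paw plantar tissue taken 30 min after agonist and fixed in formalin. Frozen 5 μm sections stained with alcian blue/safranin O, or immunostained for tryptase, histamine or ED1. Positive cells quantified; n = 5 per group, one-way ANOVA.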

Data set [10] deals with Rattus norvegicus. The data set can be described thus: Antiinflammatory activity in Wistar rat model of BR103-induced paw edema assessed as reduction in number of ED1-positive macrophages at 10 mg/kg, po administered via gavage pretreated for 2 hrs followed by BR103 challenge and measured after 30 mins by immunohistochemical analysis. The format is functional, organism-based. A digest of the protocol:
as §2

In the case of `Cc1cc(C(c2ccc(Cl)cc2)c2ccc(Cl)cc2)sc1C(=O)N[C@@H](CCCNC(=N)N)C(=O)O`, the EC50 in data set [1] (read-out: EC50) and in [1] (read-out: pEC50 (converted)) was greater than 100 µM in each case. For the same compound, in [2], the inhibition entry is “inactive”. Besides, in data set [3], the Stability entry was “Stable”. The same compound came in with a Cmax in data set [4] of 88 ng/mL. The clearance in data set [5] was found to be 4.4 mL/min/kg. Besides, the Activity in [6] turned out to be 65%; in [7], 85%. The outcome in data set [8], in data set [9] and in data set [10] was Active.

These data come from ChEMBL document CHEMBL4376878, “Potent Thiophene Antagonists of Human Complement C3a Receptor with Anti-Inflammatory Activity” (J Med Chem, 2020).
